Source: PubChem (several laboratories)
PAD4 inh – inhibitors of human PAD4 | Q9UM07 | hit rate 0.41% among 330,000 | recombinant PAD4, RCA probe fluorescence polarization | inhibition, % at 6.36 µM;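 active = percent inhibition above a cutoff equal to the mean of all tested compounds plus 3 SD, cut at about 15% in these data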;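 also: 0% = PAD4 with RCA probe and DMSO and 100% = probe without PAD4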
SUMO HTRF inh – SUMOylation inhibition; HTRF SUMOylation assay, SAE1/SAE2 + UBC9, in vitro; inhibition, % at 35 µM; hit rate 0.36% among 290,000; in the data active = inhibition above about 50%, passing the limit was not always enough
Apaf1 inhib – human Apaf-1 inhibition. O14727. reconstituted apoptosome caspase-3 activity, DEVD-Rh110 fluorescence. inhibition, % at 20 µM. hit rate 0.71% among 330,000. AID 489030; active = inhibition of at least 40% at 20 µM;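 also: plate controls were DMSO wells for no effect and DEVD-CHO caspase inhibitor wells for full effect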
Target sequence (O14727 whole entry, looked up): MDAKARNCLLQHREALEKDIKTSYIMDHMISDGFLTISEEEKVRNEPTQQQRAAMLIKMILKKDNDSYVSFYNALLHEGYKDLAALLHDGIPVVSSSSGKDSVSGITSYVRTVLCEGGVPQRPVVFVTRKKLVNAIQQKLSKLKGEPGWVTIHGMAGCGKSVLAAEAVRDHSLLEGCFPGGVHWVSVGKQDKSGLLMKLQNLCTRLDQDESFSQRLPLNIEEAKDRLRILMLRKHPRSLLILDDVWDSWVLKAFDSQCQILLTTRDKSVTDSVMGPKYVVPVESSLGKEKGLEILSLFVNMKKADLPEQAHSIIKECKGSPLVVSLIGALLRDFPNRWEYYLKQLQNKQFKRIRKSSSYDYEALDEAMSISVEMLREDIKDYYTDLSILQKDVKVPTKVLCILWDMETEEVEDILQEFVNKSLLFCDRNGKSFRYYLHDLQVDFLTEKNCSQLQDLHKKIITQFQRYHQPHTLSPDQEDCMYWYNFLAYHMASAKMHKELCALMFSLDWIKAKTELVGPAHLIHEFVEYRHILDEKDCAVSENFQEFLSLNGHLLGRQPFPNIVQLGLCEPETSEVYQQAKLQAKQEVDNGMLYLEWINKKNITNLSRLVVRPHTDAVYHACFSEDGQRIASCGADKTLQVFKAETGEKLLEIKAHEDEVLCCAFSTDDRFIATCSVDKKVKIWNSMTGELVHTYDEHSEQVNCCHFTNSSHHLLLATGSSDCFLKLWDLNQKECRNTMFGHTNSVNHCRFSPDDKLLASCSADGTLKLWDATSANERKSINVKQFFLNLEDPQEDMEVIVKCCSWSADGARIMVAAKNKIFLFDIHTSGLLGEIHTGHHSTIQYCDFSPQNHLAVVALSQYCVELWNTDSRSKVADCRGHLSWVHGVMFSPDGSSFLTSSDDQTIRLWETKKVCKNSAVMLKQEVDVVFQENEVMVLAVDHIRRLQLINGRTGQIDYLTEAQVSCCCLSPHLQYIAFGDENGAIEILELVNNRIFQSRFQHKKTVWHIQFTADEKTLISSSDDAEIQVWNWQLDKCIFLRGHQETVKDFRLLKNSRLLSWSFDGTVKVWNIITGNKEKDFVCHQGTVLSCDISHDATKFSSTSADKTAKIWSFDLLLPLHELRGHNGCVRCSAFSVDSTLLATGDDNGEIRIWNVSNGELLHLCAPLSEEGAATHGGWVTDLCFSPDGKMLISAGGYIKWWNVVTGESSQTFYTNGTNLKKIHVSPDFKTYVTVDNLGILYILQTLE
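Material: reconstituted apoptosome with Apaf-1, cytochrome c, caspase-9, procaspase-3, dATP. Technique: Rh110 fluorescence intensity. Buffer or medium: pH 7.5 Hepes buffer with CHAPS, BSA, DTT. Times: 30 min plus 50 min, RT.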
GSTO1 inh – counter-screen for RBBP9 inhibitors: inhibitors of human GSTO1 | P78417 | recombinant GSTO1, activity-based probe fluorescence polarization | inhibition, % at 5.96 µM | hit rate 1.1% among 300,000;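 active = inhibition above the campaign mean inhibition plus 3 SD, cut at about 35% in these data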;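 also: 0% = GSTO1-1 with DMSO and 100% = wells lacking GSTO1-1 enzyme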
Rin1 Abl inh – inhibitors of human Rin1-Abl protein interaction. inhibition, % at 7.35 µM. hit rate 0.4% among 360,000. TR-FRET Rin1/Abl binding, biochemical. P00519+Q13671; in the data active = inhibition above about 5%, passing the limit was not always enough
UBC13 inh – human UBC13 polyubiquitination inhibition | P61088 | UBC13 polyubiquitin chain formation, TR-FRET | inhibition, % at 20 µM | hit rate 0.47% among 330,000 | AID 485273; in the data active = inhibition above about 45%, passing the limit was not always enough
An asterisk follows results filed as active; nt = not tested or not shown. Rows were chosen to be rich in hits. Some 2.2% of all compounds tested hit in one or more screens of this group.

SMILES	PAD4 inh	SUMO HTRF inh	Apaf1 inhib	GSTO1 inh	Rin1 Abl inh	UBC13 inh
c1ccc(C2Nc3cccc4cccc(c34)N2)cc1	4	24	20	36*	3	-39
Cc1ccc(OC(=O)c2sc(Cl)nc2C)cc1C	4	-9	1	35*	-3	-3
O=C(c1ccc(F)cc1)[C@@H]1[C@@H](C(=O)c2ccccc2)[C@@]2(C(=O)Nc3ccccc32)[C@H]2c3ccccc3C=CN12	-12	-3	73*	7	nt	-19
Cc1ccc2nc3c(cc(C(=O)NCc4ccco4)c(=N)n3Cc3ccco3)c(=O)n2c1	-2	74*	-4	10	-3	10
O=c1[nH]n(-c2ccccc2)c(=O)cc1Cl	nt	nt	nt	nt	4	nt
C1=NN(c2ccccc2)C=NN1c1ccccc1	nt	nt	nt	nt	-1	nt
COc1ccc(C(=O)N(CCc2ccccc2)Cc2ccccc2)cc1S(=O)(=O)N1CCOCC1	6	nt	45*	9	1	14
COc1ccc(NC(=O)c2ccc3c(c2)S(=O)(=O)N=C2CCCCCN23)cc1S(N)(=O)=O	nt	nt	nt	nt	1	nt
COc1ccc2c(c1)OCC(O)(c1ccccc1)C2=O (centres undefined)	nt	nt	nt	nt	1	nt
O=C(COC(=O)C12CC3CC(CC(O)(C3)C1)C2)NC(=O)NCc1ccco1	-1	3	6	4	-3	5
CCN(CC)c1ccc(NC(=O)CSC(=O)c2ccccc2)cc1	2	nt	1	nt	2	5
CCc1ccccc1NC(=O)c1ccc([N+](=O)[O-])s1	-6	-8	-3	41*	1	-20
O=[N+]([O-])c1ccc(-c2ccc(/C=N/O)o2)cc1	-2	12	0	6	2	-3
COC(=O)c1ccc(-n2c(C)cc(C(=O)CCl)c2C)cc1	-3	7	-5	87*	-3	-4
N#Cc1ccc(OCC(=O)Nc2nc(-c3cccnc3)cs2)cc1	-7	nt	-14	nt	1	-6
O=C(CN1CCCCC1)Nc1cccc(Oc2ccccc2)c1	-2	-12	17	3	-1	4
N#Cc1c(N)n(-c2cccc(C(=O)O)c2)c2nc3ccccc3nc12	0	60*	31	6	0	10
Cc1ccc(NC(=O)/C(C#N)=C/c2cn(CC(=O)NCc3ccco3)c3ccccc23)cc1C	-3	62*	1	-24	-3	-12
CC(=O)NCC(=O)OCN1C(=O)c2ccccc2C1=O	-1	-6	-3	36*	-1	2
Cn1nccc1NC(=O)Nc1cccc(Cl)c1	0	59*	-9	-6	-1	-1
CC1CCCC(NC(=O)CCN2C(=O)COc3ccccc32)C1C (centres undefined)	nt	nt	nt	nt	-2	nt
Oc1ccc(C2C[C@H]3CC[C@@H]2C3)cc1O (some centres undefined)	-6	-15	20	42*	0	12
O=C(NC1CCN(Cc2ccccc2)CC1)c1cn(-c2ccccc2)nc1-c1cccnc1	-6	nt	12	3	3	-2
O=C(CN1C(=O)/C(=C/c2ccco2)SC1=S)Nc1ccc(O)c(C(=O)O)c1	-17	51*	3	28	4	-20
CC1=NN(c2ccccc2)C(=O)/C1=C\c1cn(-c2ccccc2)nc1C	-3	7	23	6	-1	-2
SMILES	PAD4 inh	SUMO HTRF inh	Apaf1 inhib	GSTO1 inh	Rin1 Abl inh	UBC13 inh
CCC(C)N(C(=O)COc1ccc(Cl)c2cccnc12)C1CCS(=O)(=O)C1 (centres undefined)	-2	nt	6	10	-3	55*
O=c1cc(N=Nc2ccc(Cl)cc2)[nH]c(=O)[nH]1	1	14	nt	47*	-5	nt
Cc1nn(-c2ccccc2)c(C)c1NC(=O)COC(=O)c1ccc(Cl)c(S(N)(=O)=O)c1	-1	nt	-6	11	0	3
N#Cc1ccccc1OCC(=O)NC1CCCCCC1	nt	nt	nt	nt	-1	nt
CN(C)c1ccc(C=Nc2ccccc2)cc1	-2	2	-18	2	3	-5
O=C1c2cccc3cccc(c23)C(=O)N1/N=C/c1ccc(O)cc1O	2	6	3	12	-8	-17
CCCCCCCCn1c2c(c(=N)c3ccccc31)CCC2	nt	5	34	nt	-1	29
